Each structure is given as a SMILES string.

One data set relates to Cucumis sativus. Put plainly: Stimulation of cytyledon expansion in cucumber after 3 days. In kind it is functional. Details: concentration or dose not given beside the values. Summed up:
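Soaked cucumber seeds were germinated on 0.7% agar for 3 days in the dark at 26 °C, and cotyledons of similar size were selected. Compound in DMF was dried onto 6-cm filter paper, then distilled water was added to give 10 mg/L. Ten cotyledons were cultured per dish under light (300 Lux, 26 °C). Percent increase was taken over the no-regulator control.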

Data set [1] can be described thus: Solubility in ethanol. The format is physicochemical.
A further data set concerns Brassica napus. Kind of data set: Stimulation of hypocotyls elongation in rape after 3 days. The format is functional. The arrangement: concentration or dose not given beside the values. Summed up: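 Rape seeds were cultured at 25 °C in the dark. Hypocotyl length was measured after 3 days and compared with seeds treated with distilled water; two replicates.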
The subject of the next data set is Triticum aestivum. Put plainly: Stimulation of coleoptiles growth in common wheat after 18 to 20 hrs. In kind it is functional. Details: concentration or dose not given beside the values. Summed up:
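Wheat coleoptile tips (5 mm) were soaked in distilled water for 1 h to remove endogenous hormone, then cut into 10 segments. Compound in DMF was dried onto 6-cm filter paper and placed in 0.01 mol/L phosphoric acid–citric acid buffer (pH 5) with 2% sucrose, giving 10 mg/L. Ten segments were cultured at 25 °C in the dark for 18–20 h. Length was compared with untreated segments; two replicates.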

Data set [2] in a line: Solubility in ethyl acetate solution. In kind it is physicochemical.
A short description of data set [3]: Solubility in chloroform. The format is physicochemical.

Consider `CCCCCCCCCCCC(=O)NCCOC(=O)COc1ccc(Cl)cc1Cl`, for which the values for the Activity in the data set on Cucumis sativus, in the data set with Brassica napus and in the data set on Triticum aestivum were 4%, 69% and 17.9%, respectively. For the same compound, the values for the Solubility in data set [1], in data set [2] and in data set [3] were 10.42 g, 11 g and 15.1 g, respectively.
Regarding `CCCCCCCCCCCC(=O)NCCO`, the values for the Solubility in data set [1], in data set [2] and in data set [3] were 9.14 g, 0.38 g and 1.76 g, respectively.
With `CCCCCCCCCCCCCCCCCC(=O)NCCOC(=O)COc1ccccc1C`, the Activity with Cucumis sativus turned out to be 5.7%; with Brassica napus it was 57%; in the data set on Triticum aestivum, 0.7%. Also, the Solubility in data set [1] is recorded as 3.08 g; in data set [2], 8.27 g; in data set [3] it was 53.97 g.
`CCCCCCCCCCCC(=O)NCCOC(=O)COc1ccc(C)cc1`: the Activity in the data set on Cucumis sativus is given as 5.9%; with Brassica napus, 54.9%; in the data set with Triticum aestivum, 4.1%.
For `CCCCCCCCCCCC(=O)NCCOC(=O)COc1ccc(Cl)cc1`, the Activity in the data set with Cucumis sativus is on record as 2.9%; with Brassica napus it was 71.8%; with Triticum aestivum it was 16%.
With `CCCCCCCCCCCCCCCCCC(=O)NCCOC(=O)COc1ccc(Cl)cc1`, the Activity was 6.3% with Cucumis sativus, 71.8% with Brassica napus and 5% in the data set with Triticum aestivum. The Solubility in data set [1] amounted to 1.88 g; in data set [2] it was 1.54 g; in data set [3] it was 4.37 g.
With `CCCCCCCCCCCCCCCCCC(=O)NCCOC(=O)COc1ccc(Cl)cc1Cl`, the Activity in the data set on Cucumis sativus is 0.7%; in the data set on Brassica napus, 73.8%; in the data set on Triticum aestivum, 7.5%. For the same compound, the Solubility in data set [1] is recorded as 1.03 g; in data set [2], 3.54 g; in data set [3], 10.22 g.
`CCCCCCCCCCCCCCCCCC(=O)NCCOC(=O)COc1ccc(C)cc1`: the figures for the Activity in the data set on Cucumis sativus, in the data set on Brassica napus and in the data set on Triticum aestivum were 9.8%, 38.7% and 3.3%, respectively.
Turning to `CCCCCCCCCCCCCC(=O)NCCOC(=O)COc1ccc(Cl)cc1Cl`, the Activity with Cucumis sativus is given as -0.1%; with Brassica napus it was 68.1%; in the data set with Triticum aestivum, 8.9%.
`CCCCCCCCCCCCCCCCCC(=O)NCCO` [N-(2-HYDROXYETHYL)STEARAMIDE]: the Activity in the data set with Cucumis sativus is reported as 6.2%; with Brassica napus it was 35.3%; in the data set with Triticum aestivum, 2.1%. The results for the Solubility in data set [1], in data set [2] and in data set [3] were 0.34 g, 0.03 g and 0.16 g, respectively.
As for `O=C(O)COc1ccc(Cl)cc1Cl` [2,4-DICHLOROPHENOXYACETIC ACID], the Activity with Cucumis sativus turned out to be 0.8%; in the data set with Brassica napus it was 65.7%; in the data set with Triticum aestivum, 28.3%.
`CCCCCCCCCCCCCCCCCC(=O)NCCOC(=O)COc1cccc(OC)c1`: the figures for the Activity in the data set on Cucumis sativus, in the data set on Brassica napus and in the data set on Triticum aestivum were -0.1%, -1.4% and 5%, respectively. Moreover, the Solubility worked out at 1.99 g in data set [1], 2.67 g in data set [2] and 7.76 g in data set [3].
`CCCCCCCCCCCCCCCC(=O)NCCOC(=O)COc1ccc(Cl)cc1Cl`: the values for the Activity in the data set on Cucumis sativus, in the data set on Brassica napus and in the data set with Triticum aestivum were 3.5%, 67.3% and 17%, respectively.

The record behind these values is ChEMBL document CHEMBL1139901, “Synthesis of new plant growth regulator: N-(fatty acid) O-aryloxyacetyl ethanolamine” (Bioorg Med Chem Lett, 2007).
